Converted amounts (≈) assume the structure as drawn.
Tests used:
Format in all cases: functional
Pseudomonas aeruginosa [1] = assay: Antibacterial activity against Pseudomonas aeruginosa ATCC 27853 by microdilution method
Summary of the method: (§1)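 MIC (µg/ml) by broth microdilution in Mueller Hinton medium per NCCLS guidance; E. coli ATCC 25922 and P. aeruginosa ATCC 27853.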

Escherichia coli [2] = assay: Antibacterial activity against Escherichia coli ATCC 25922 by microdilution method; summary of the method: as §1
Escherichia coli [3] = assay: Inhibition of transcription-translation activity in Escherichia coli
Summary of the method: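 Coupled in vitro transcription–translation using E. coli extracts; IC50 in µM.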

Pseudomonas aeruginosa [4] = assay: Antibacterial activity against Pseudomonas aeruginosa by agar dilution method
Summary of the method: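 Agar dilution susceptibility testing on Mueller Hinton agar, performed by Fujisawa Pharmaceuticals; MIC50/80/90 denote concentration inhibiting that percent of isolates.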

Escherichia coli [5] = assay: Antibacterial activity against Escherichia coli ATCC 25922 by microdilution method in presence of serum
Summary of the method: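 Broth microdilution in MH medium per NCCLS, run with and without 50% mouse serum; MIC (µg/ml) in serum reported as fold shift relative to serum-free MIC; strains E. coli ATCC 25922 and P. aeruginosa ATCC 27853.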

| Structure (SMILES) | MIC (Pseudomonas aeruginosa [1]) [µg/mL] | MIC (Escherichia coli [2]) [µg/mL] | IC50 (Escherichia coli [3]) [µM] | MIC50 (Pseudomonas aeruginosa [4]) [µg/mL] | MIC80 (Pseudomonas aeruginosa [4]) [µg/mL] | MIC90 (Pseudomonas aeruginosa [4]) [µg/mL] | Fold change (Escherichia coli [5]) |
| --- | --- | --- | --- | --- | --- | --- | --- |
| Cl.N[C@@H]1C[C@H](N)CN(c2cc(Nc3ccc(NC(=O)c4ccc5ccccc5c4O)cc3)nc(N3C[C@H](N)C[C@H](N)C3)n2)C1 | 8 | ≤ 0.5 | 18 | – | – | – | – |
| Cl.N[C@@H]1C[C@H](N)CN(c2nc(Nc3ccc(NC(=O)c4ccc5ccccc5c4)cc3)nc(N3C[C@H](N)C[C@H](N)C3)n2)C1 | ≤ 0.5 | 1 | 24 | – | – | – | – |
| CCN1CCN(C(=O)N[C@@H](C(=O)N[C@@H]2C(=O)N3[C@@H]2SC(C)(C)[C@@H]3C(=O)O)c2ccccc2)C(=O)C1=O [PIPERACILLIN] | – | – | – | 8 (≈ 15.5 µM) | 32 (≈ 61.8 µM) | 64 (≈ 124 µM) | – |
| Cl.N[C@@H]1C[C@H](N)CN(c2nc(Nc3ccc(NC(=O)c4cccnc4O)c(O)c3)nc(N3C[C@H](N)C[C@H](N)C3)n2)C1 | ≤ 0.5 | 8 | 4 | – | – | – | – |
| CCN1CCN(c2cc3c(cc2F)c(=O)c(C(=O)Nc2ccc(Nc4nc(N5C[C@H](N)C[C@H](N)C5)nc(N5C[C@H](N)C[C@H](N)C5)n4)cc2)cn3C2CC2)CC1.Cl | 2 | ≤ 0.5 | 1.3 | – | – | – | – |
| CC(C)(O/N=C(\C(=O)N[C@@H]1C(=O)N2C(C(=O)[O-])=C(C[n+]3ccccc3)CS[C@H]12)c1csc(N)n1)C(=O)O [CEFTAZIDIME] | – | – | – | 2 (≈ 3.66 µM) | 8 (≈ 14.6 µM) | 16 (≈ 29.3 µM) | – |
| Cl.N[C@@H]1C[C@H](N)CN(c2nc(Nc3ccc(NC(=O)c4ccc5ccccc5c4O)cc3)nc(N3C[C@H](N)C[C@H](N)C3)n2)C1 | ≤ 0.5 | 1 | 24 | – | – | – | – |
| Cl.N[C@@H]1C[C@H](N)CN(c2nc(Nc3ccc(NC(=O)c4cnc5ccccc5c4O)cc3)nc(N3C[C@H](N)C[C@H](N)C3)n2)C1 | 1 | 4 | 5 | – | – | – | – |
| Cl.N[C@@H]1C[C@H](N)CN(c2cc(Nc3ccc(NC(=O)c4cnc5ccccc5c4O)cc3)cc(N3C[C@H](N)C[C@H](N)C3)n2)C1 | ≤ 0.5 | ≥ 64 | 2.2 | – | – | – | – |
| Cl.N[C@@H]1C[C@H](N)CN(c2nc(Nc3ccc(NC(=O)c4cnc5ccccc5c4O)c(O)c3)nc(N3C[C@H](N)C[C@H](N)C3)n2)C1 | 1 | 1 | 5 | – | – | – | – |
| NCC[C@H](O)C(=O)N[C@@H]1C[C@H](N)[C@@H](O[C@H]2O[C@H](CN)[C@@H](O)[C@H](O)[C@H]2O)[C@H](O)[C@H]1O[C@H]1O[C@H](CO)[C@@H](O)[C@H](N)[C@H]1O [AMIKACIN] | – | – | – | 4 (≈ 6.83 µM) | 8 (≈ 13.7 µM) | 32 (≈ 54.6 µM) | – |
| Cl.N[C@@H]1C[C@H](N)CN(c2cc(Nc3ccc(NC(=O)c4ccc5ccccc5c4O)cc3)cc(N3C[C@H](N)C[C@H](N)C3)n2)C1 | 1 | 2 | 26 | – | – | – | – |
| Cl.N[C@@H]1C[C@H](N)CN(c2nc(Nc3ccc(NC(=O)c4cc(Cl)cnc4O)c(O)c3)nc(N3C[C@H](N)C[C@H](N)C3)n2)C1 | ≤ 0.5 | 4 | 3 | – | – | – | 2 |
| Cl.N[C@@H]1C[C@H](N)CN(c2nc(N3C[C@H](N)C[C@H](N)C3)c3[nH]c(Nc4ccc(NC(=O)c5cnc6ccccc6c5O)cc4)nc3n2)C1 | 1 | 1 | – | – | – | – | – |
| Cl.N[C@@H]1C[C@H](N)CN(c2nc(Nc3ccc(NC(=O)c4cc(Cl)ccc4O)c(O)c3)nc(N3C[C@H](N)C[C@H](N)C3)n2)C1 | 1 | 4 | 9 | – | – | – | – |
| C[C@@H](O)[C@H]1C(=O)N2C(C(=O)O)=C(SCCNC=N)C[C@H]12 [IMIPENEM ANHYDROUS] | – | – | – | 2 (≈ 6.68 µM) | 16 (≈ 53.4 µM) | 16 (≈ 53.4 µM) | – |
| O=C(N[C@H](CO)[C@H](O)c1ccc([N+](=O)[O-])cc1)C(Cl)Cl [CHLORAMPHENICOL] | – | – | – | > 128 | > 128 | > 128 | – |
| Cl.N[C@@H]1C[C@H](N)CN(c2nc3nc(Nc4ccc(NC(=O)c5ccc6ccccc6c5O)cc4)nc(N4C[C@H](N)C[C@H](N)C4)c3[nH]2)C1 | 2 | 1 | 18 | – | – | – | – |
| Cl.N[C@@H]1C[C@H](N)CN(c2nc(Nc3ccc(NC(=O)c4ccc5cccnc5c4O)cc3)nc(N3C[C@H](N)C[C@H](N)C3)n2)C1 | 2 | 4 | – | – | – | – | – |
| Cl.N[C@@H]1C[C@H](N)CN(c2nc(N3C[C@H](N)C[C@H](N)C3)c(Cl)c(Nc3ccc(NC(=O)C4=CN(C5CC5)C5C=C(N6CCNCC6)C(F)=CC5C4=O)cc3)c2Cl)C1 (stereo not given in full) | 8 | 8 | 0.8 | – | – | – | – |
| CCn1cc(C(=O)Nc2ccc(Nc3nc(N4C[C@H](N)C[C@H](N)C4)nc(N4C[C@H](N)C[C@H](N)C4)n3)cc2)c(=O)c2cnc(N3CCNCC3)nc21.Cl | 1 | 32 | 0.9 | – | – | – | – |
| Cl.N[C@@H]1C[C@H](N)CN(c2cc(Nc3ccc(NC(=O)c4ccc5ccccc5c4O)cc3)nc(N3C[C@H](N)C[C@H](N)C3)c2)C1 | ≤ 0.5 | 2 | 16 | – | – | – | – |
| CCn1cc(C(=O)Nc2ccc(Nc3nc(N4C[C@H](N)C[C@H](N)C4)nc(N4C[C@H](N)C[C@H](N)C4)n3)cc2)c(=O)c2cc(F)c(N3CCNCC3)cc21.Cl | 1 | ≤ 0.5 | 2 | – | – | – | – |
| Cl.N[C@@H]1C[C@H](N)CN(c2nc(Nc3ccc(NC(=O)c4ncccc4O)c(O)c3)nc(N3C[C@H](N)C[C@H](N)C3)n2)C1 | 4 | 8 | 10 | – | – | – | – |
| CCn1cc(C(=O)O)c(=O)c2ccc(C)nc21 [NALIDIXIC ACID] | – | – | > 100 | – | – | – | – |

Now from value to compound, other results behind:

| MIC (Pseudomonas aeruginosa [1]) [µg/mL] | MIC (Escherichia coli [2]) [µg/mL] | IC50 (Escherichia coli [3]) [µM] | MIC50 (Pseudomonas aeruginosa [4]) [µg/mL] | MIC80 (Pseudomonas aeruginosa [4]) [µg/mL] | MIC90 (Pseudomonas aeruginosa [4]) [µg/mL] | Structure (SMILES) | Fold change (Escherichia coli [5]) |
| --- | --- | --- | --- | --- | --- | --- | --- |
| 1 | 4 | 24 | – | – | – | Cl.N[C@@H]1C[C@H](N)CN(c2nc(Nc3ccc(NC(=O)c4cnc5ccccc5c4O)c(Cl)c3)nc(N3C[C@H](N)C[C@H](N)C3)n2)C1 | – |
| 2 | 4 | 2 | – | – | – | CCn1cc(C(=O)Nc2ccc(Nc3nc(N4C[C@H](N)C[C@H](N)C4)nc(N4C[C@H](N)C[C@H](N)C4)n3)cc2)c(=O)c2ccc(C)nc21.Cl | – |
| – | – | – | 4 | 4 | 8 | Cl.N[C@@H]1C[C@H](N)CN(c2nc(Nc3ccc(NC(=O)c4ccc(Cl)cc4)c(O)c3)nc(N3C[C@H](N)C[C@H](N)C3)n2)C1 | – |
| 1 | 2 | 14 | – | – | – | Cl.N[C@@H]1C[C@H](N)CN(c2nc(N3C[C@H](N)C[C@H](N)C3)c(Cl)c(Nc3ccc(NC(=O)c4ccc5ccccc5c4O)cc3)c2Cl)C1 | – |
| 1 | 1 | 3 | – | – | – | CCn1cc(C(=O)Nc2ccc(Nc3nc(N4C[C@H](N)C[C@H](N)C4)nc(N4C[C@H](N)C[C@H](N)C4)n3)cc2)c(=O)c2cc3c(cc21)OCO3.Cl | – |
| 16 | 8 | 0.4 | – | – | – | Cl.N[C@@H]1C[C@H](N)CN(c2nc(N3C[C@H](N)C[C@H](N)C3)c3[nH]c(Nc4ccc(NC(=O)c5ccc6cccnc6c5O)cc4)nc3n2)C1 | – |
| 8 | 16 | 1 | – | – | – | CC1COc2c(N3CCNCC3)c(F)cc3c(=O)c(C(=O)Nc4ccc(Nc5nc(N6C[C@H](N)C[C@H](N)C6)nc(N6C[C@H](N)C[C@H](N)C6)n5)cc4)cn1c23.Cl (stereo not given in full) | – |
| 2 | 64 | 0.4 | – | – | – | Cl.N[C@@H]1C[C@H](N)CN(c2nc(Nc3ccc(NC(=O)c4cn(C5CC5)c5cc(N6CCNCC6)c(F)cc5c4=O)cc3)nc(N3C[C@H](N)C[C@H](N)C3)n2)C1 | – |
| – | – | – | 32 (≈ 72 µM) | 64 (≈ 144 µM) | 64 (≈ 144 µM) | CN(C)[C@@H]1C(O)=C(C(N)=O)C(=O)[C@@]2(O)C(O)=C3C(=O)c4c(O)cccc4[C@@](C)(O)[C@H]3C[C@@H]12 [TETRACYCLINE] | – |
| 2 | 2 | 12 | – | – | – | Cl.N[C@@H]1C[C@H](N)CN(c2cc(Nc3ccc(NC(=O)c4ccc5ccccc5c4O)cc3)cc(N3C[C@H](N)C[C@H](N)C3)c2)C1 | – |
| 2 | 4 | 11 | – | – | – | Cl.N[C@@H]1C[C@H](N)CN(c2nc(Nc3ccc(NC(=O)c4ccccc4O)c(O)c3)nc(N3C[C@H](N)C[C@H](N)C3)n2)C1 | – |

— ChEMBL document CHEMBL1145648, “Antibacterial activity in serum of the 3,5-diamino-piperidine translation inhibitors” (Bioorg Med Chem Lett, 2008)
